Experiments:
[1] = biological target: T1, Inhibitor of nuclear factor kappa-B kinase subunit beta (Homo sapiens, UniProt O14920); assay: Inhibition of IKKbeta using 5FAM-GRHDSGLDSMK-NH2 as substrate incubated for 10 mins prior to substrate addition by IMAP-TR-FRET assay
T1 sequence (O14920 whole entry): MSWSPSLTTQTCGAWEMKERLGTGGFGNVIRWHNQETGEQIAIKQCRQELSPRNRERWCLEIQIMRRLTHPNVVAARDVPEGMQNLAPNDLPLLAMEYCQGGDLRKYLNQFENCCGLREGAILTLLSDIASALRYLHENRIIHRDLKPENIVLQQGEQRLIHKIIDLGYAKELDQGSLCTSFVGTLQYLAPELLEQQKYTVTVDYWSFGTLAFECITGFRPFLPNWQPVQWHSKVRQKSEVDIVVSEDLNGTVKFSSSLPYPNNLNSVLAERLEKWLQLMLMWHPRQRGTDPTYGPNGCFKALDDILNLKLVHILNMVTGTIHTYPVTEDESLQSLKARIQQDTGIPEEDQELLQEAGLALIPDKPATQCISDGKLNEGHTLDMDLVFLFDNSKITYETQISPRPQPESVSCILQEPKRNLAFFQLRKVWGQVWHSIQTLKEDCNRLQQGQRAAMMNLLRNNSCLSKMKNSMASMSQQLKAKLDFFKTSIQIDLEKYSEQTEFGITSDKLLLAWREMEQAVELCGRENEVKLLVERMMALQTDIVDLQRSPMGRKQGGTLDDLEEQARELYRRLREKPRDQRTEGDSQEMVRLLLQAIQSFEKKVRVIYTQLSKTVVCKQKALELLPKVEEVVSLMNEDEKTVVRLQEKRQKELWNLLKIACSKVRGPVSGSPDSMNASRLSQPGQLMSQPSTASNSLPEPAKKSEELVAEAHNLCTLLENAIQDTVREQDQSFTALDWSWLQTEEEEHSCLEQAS

[2] = biological target: T2, Inhibitor of nuclear factor kappa-B kinase subunit beta (Homo sapiens) (UniProt O14920); assay: Inhibition of IKKbeta in human HeLa cells assessed as inhibition of TPA-induced NFkappaB activation at 10 uM incubated for 1 hr prior to TPA-challenge measured after 8 hrs by luciferase reporter gene assay; assay type: cell-based
T2 sequence (whole entry): T1 sequence (O14920 whole entry)
Outline: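 HeLa cells transfected with an NF-κB luciferase reporter plasmid, pre-treated with inhibitor for 1 h, then stimulated with TPA (50 ng/mL) for 8 h. Luciferase activity normalized to protein content of each extract, expressed as relative luciferase units per mg versus non-treated cells; n = 3.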

[3] = biological target: T3, Inhibitor of nuclear factor kappa-B kinase subunit beta (Mus musculus, UniProt O88351); assay: Inhibition of IKKbeta in mouse CIA model splenocytes assessed as inhibition of TNFalpha production after 72 hrs by ELISA; assay type: cell-based
T3 sequence (O88351 whole entry): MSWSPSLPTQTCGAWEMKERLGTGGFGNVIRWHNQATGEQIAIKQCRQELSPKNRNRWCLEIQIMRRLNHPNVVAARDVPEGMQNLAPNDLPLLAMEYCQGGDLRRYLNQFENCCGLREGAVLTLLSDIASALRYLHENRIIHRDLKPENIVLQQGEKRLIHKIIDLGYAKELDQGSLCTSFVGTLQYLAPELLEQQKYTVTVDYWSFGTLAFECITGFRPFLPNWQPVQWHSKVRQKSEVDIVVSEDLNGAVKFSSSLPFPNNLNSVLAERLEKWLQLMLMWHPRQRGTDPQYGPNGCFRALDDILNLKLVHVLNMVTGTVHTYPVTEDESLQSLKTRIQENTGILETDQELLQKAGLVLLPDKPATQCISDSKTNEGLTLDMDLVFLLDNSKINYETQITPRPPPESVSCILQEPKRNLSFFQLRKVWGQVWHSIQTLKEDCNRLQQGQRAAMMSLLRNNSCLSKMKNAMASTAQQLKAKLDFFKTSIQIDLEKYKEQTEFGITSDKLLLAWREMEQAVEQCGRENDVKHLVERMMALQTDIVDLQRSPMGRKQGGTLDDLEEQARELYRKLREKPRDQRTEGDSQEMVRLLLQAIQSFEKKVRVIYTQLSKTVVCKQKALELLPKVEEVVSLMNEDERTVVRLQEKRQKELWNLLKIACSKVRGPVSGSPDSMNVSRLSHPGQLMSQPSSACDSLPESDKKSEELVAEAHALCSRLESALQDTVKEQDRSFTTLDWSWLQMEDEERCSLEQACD
Outline: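 Spleens from collagen type II-immunized mice were taken 8 weeks after primary immunization. Red cells were lysed with 0.83% ammonium chloride, and cells were strained and resuspended in RPMI 1640 at 1 × 10^6 cells/well, then exposed to inhibitor for 72 h. Supernatant TNFα was measured by sandwich ELISA with an alkaline phosphatase chromogenic read at 405 nm, quantified against a recombinant murine TNFα standard curve.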

[4] = biological target: T4, Inhibitor of nuclear factor kappa-B kinase subunit alpha (Homo sapiens, UniProt O15111); assay: Inhibition of IKKalpha
T4 sequence (O15111 whole entry): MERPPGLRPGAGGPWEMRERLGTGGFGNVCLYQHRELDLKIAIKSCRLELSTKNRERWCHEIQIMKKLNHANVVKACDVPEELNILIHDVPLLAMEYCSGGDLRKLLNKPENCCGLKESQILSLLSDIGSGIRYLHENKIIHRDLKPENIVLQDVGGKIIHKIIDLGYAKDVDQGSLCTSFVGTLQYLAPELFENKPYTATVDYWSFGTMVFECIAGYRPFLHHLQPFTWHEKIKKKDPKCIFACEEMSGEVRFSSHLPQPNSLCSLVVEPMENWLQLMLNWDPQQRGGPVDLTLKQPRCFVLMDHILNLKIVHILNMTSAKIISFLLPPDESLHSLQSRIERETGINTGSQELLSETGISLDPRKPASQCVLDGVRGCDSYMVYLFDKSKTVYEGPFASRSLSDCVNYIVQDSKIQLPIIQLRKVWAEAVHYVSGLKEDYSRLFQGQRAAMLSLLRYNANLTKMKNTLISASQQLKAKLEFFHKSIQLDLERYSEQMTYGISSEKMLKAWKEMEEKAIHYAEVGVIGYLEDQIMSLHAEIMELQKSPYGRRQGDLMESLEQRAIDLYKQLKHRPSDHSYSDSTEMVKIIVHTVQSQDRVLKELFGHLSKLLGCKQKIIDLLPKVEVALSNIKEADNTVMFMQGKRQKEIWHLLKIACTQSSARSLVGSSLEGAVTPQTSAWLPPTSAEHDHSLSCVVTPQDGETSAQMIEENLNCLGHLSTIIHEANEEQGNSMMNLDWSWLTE

[5] = biological target: Mitogen-activated protein kinase 14 (Homo sapiens, UniProt Q16539); assay: Inhibition of MAPK p38alpha
Mitogen-activated protein kinase 14, sequence (Q16539 whole entry): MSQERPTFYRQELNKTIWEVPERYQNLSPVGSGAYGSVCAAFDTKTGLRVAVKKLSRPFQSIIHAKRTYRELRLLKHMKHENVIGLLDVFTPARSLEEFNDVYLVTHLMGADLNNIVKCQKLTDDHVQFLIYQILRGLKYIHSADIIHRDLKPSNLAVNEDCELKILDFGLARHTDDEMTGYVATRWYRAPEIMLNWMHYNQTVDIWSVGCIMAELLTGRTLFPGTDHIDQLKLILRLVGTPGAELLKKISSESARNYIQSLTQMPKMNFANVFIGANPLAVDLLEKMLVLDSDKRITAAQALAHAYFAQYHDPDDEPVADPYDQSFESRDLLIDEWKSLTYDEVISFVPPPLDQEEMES

[6] = biological target: Mitogen-activated protein kinase 11 (Homo sapiens, UniProt Q15759); assay: Inhibition of MAPK p38beta
Mitogen-activated protein kinase 11, sequence (Q15759 whole entry): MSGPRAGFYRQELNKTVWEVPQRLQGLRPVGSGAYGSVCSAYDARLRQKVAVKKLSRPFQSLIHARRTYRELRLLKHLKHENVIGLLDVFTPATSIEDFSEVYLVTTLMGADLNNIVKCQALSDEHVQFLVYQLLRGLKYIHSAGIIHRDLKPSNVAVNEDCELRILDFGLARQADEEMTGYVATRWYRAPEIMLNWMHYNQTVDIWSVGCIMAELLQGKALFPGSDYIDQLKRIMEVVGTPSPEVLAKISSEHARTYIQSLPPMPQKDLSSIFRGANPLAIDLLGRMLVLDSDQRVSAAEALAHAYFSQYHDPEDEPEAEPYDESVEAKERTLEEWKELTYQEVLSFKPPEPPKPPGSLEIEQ

[7] = biological target: Mitogen-activated protein kinase 8 (Homo sapiens, UniProt P45983); assay: Inhibition of JNK1
Mitogen-activated protein kinase 8, sequence (P45983 whole entry): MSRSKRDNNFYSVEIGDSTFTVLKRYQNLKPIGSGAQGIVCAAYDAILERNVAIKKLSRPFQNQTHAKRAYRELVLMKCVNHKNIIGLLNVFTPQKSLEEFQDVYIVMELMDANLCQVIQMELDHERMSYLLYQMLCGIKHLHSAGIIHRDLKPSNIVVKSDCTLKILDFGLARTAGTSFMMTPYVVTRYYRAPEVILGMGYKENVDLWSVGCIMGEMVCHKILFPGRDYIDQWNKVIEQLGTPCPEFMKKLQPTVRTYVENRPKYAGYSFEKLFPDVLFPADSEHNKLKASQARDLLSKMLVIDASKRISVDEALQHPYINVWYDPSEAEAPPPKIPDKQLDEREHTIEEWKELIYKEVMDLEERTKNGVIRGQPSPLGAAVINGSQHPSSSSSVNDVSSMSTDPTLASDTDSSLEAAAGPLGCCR

[8] = biological target: Mitogen-activated protein kinase 9 (Homo sapiens, UniProt P45984); assay: Inhibition of JNK2
Mitogen-activated protein kinase 9, sequence (P45984 whole entry): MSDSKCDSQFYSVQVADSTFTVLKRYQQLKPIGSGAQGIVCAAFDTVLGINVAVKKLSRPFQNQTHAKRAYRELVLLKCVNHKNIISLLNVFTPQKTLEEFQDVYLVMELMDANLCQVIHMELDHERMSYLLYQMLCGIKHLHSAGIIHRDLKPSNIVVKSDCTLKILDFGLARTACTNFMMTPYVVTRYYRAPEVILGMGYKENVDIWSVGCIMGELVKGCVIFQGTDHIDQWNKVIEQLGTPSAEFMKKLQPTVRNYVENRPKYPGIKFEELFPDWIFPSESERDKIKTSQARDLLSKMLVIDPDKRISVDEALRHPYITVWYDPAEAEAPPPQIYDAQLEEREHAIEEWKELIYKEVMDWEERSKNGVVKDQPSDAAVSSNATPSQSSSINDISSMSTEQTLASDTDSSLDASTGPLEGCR

[9] = biological target: Mitogen-activated protein kinase 10 (Homo sapiens, UniProt P53779); assay: Inhibition of JNK3
Mitogen-activated protein kinase 10, sequence (P53779 whole entry): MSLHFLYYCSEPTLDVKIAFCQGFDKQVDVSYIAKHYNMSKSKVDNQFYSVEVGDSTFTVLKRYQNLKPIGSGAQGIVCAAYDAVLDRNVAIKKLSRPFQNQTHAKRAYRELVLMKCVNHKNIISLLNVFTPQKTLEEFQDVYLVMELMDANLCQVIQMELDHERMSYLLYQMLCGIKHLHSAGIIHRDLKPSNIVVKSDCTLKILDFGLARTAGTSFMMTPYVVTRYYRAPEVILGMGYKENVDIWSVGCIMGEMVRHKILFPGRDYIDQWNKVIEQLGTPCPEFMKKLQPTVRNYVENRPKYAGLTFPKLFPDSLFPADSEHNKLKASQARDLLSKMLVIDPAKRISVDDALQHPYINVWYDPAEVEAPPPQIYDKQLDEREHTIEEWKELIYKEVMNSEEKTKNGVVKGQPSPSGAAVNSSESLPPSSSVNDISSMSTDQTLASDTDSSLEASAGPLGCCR

[10] = biological target: T2, Inhibitor of nuclear factor kappa-B kinase subunit beta (Homo sapiens); assay: Inhibition of IKKbeta using 5FAM-GRHDSGLDSMK-NH2 as substrate at 10 uM incubated for 10 mins prior to substrate addition by IMAP-TR-FRET assay

Row | Structure (SMILES) | IC50 [1] [µM] | inhibition [2] [%] | IC50 [3] [µM] | inhibition [10] [%] | also measured
1 | CN1CCN(CCCOc2ccc(N3C(=O)/C(=C/c4ccc(Oc5cccc(C(N)=O)c5)cc4)SC3=S)cc2)CC1 | 1.5 | 64.7 | 5 | 86.8 | IC50 [4]: > 30 µM; IC50 [5]: > 30 µM; IC50 [6]: > 30 µM; IC50 [7]: > 30 µM; IC50 [8]: > 30 µM; IC50 [9]: > 30 µM
2 | CCN(CC)CCCOc1ccc(N2C(=O)/C(=C/c3ccc(O)cc3)SC2=S)cc1 | 23.6 | – | – | 56 | –
3 | CCN(CC)CCCOc1ccc(N2C(=O)/C(=C/C=C/c3ccc(N(C)C)cc3)SC2=S)cc1 | – | – | – | 28.1 | –
4 | NC(=O)c1ccccc1Oc1ccc(/C=C2\SC(=S)N(c3ccc(OCCCN4CCCCC4)cc3)C2=O)cc1 | – | – | – | 18.6 | –
5 | CCN(CC)CCCOc1ccc(N2C(=O)/C(=C/c3ccc(Oc4ccccc4C(N)=O)cc3)SC2=S)cc1 | – | – | – | 4.8 | –
6 | CCN(CC)CCCOc1ccc(N2C(=O)/C(=C/c3ccc(-c4ccc(C(N)=O)cc4)o3)SC2=S)cc1 | 3.3 | 57.4 | – | 77.2 | –
7 | CCN(CC)CCCOc1ccc(N2C(=O)/C(=C/c3ccc(Oc4ccc(Cl)cc4)cc3)SC2=S)cc1 | 15.6 | 71.4 | 13 | 36.5 | –
8 | NC(=O)c1ccccc1Oc1ccc(/C=C2\SC(=S)N(c3ccc(OCCCN4CCCC4)cc3)C2=O)cc1 | – | – | – | 21.3 | –
9 | NC(=O)c1cccc(Oc2ccc(/C=C3\SC(=S)N(c4ccc(OCCCN5CCOCC5)cc4)C3=O)cc2)c1 | – | – | – | 48.8 | –
10 | CN1CCN(CCCCCOc2ccc(N3C(=O)/C(=C/c4ccc(Oc5ccc(C(N)=O)cc5)cc4)SC3=S)cc2)CC1 | 0.16 | – | – | 89.3 | –
11 | CN1CCN(CCCCOc2ccc(N3C(=O)/C(=C/c4ccc(Oc5ccc(C(N)=O)cc5)cc4)SC3=S)cc2)CC1 | 0.23 | – | 4 | 90.4 | –
12 | CCN(CC)CCOc1ccc(N2C(=O)/C(=C/c3ccc(Oc4ccc(C(N)=O)cc4)cc3)SC2=S)cc1 | 8.7 | 58.5 | 8 | 62.6 | –
13 | CCN(CC)CCCOc1ccc(N2C(=O)/C(=C/c3ccc(-c4cccc(C(N)=O)c4)o3)SC2=S)cc1 | 5.7 | 59.1 | – | 87.1 | –
14 | NC(=O)c1ccc(Oc2ccc(/C=C3\SC(=S)N(c4ccc(OCCCN5CCCCC5)cc4)C3=O)cc2)cc1 | 4.2 | 48.2 | 30 | 81.2 | –
15 | CCN(CC)CCOc1ccc(N2C(=O)/C(=C/c3ccc(Oc4cccc(C(N)=O)c4)cc3)SC2=S)cc1 | – | 57 | 7 | 17.1 | –
16 | NC(=O)c1cccc(Oc2ccc(/C=C3\SC(=S)N(c4ccc(OCCCN5CCCC5)cc4)C3=O)cc2)c1 | 6.3 | 57 | 7 | 57.3 | –

Row | Structure (SMILES) | IC50 [1] [µM] | inhibition [2] [%] | IC50 [3] [µM] | inhibition [10] [%] | also measured
17 | CCN(CC)CCCOc1ccc(N2C(=O)/C(=C/c3ccc(Cl)c(Cl)c3)SC2=S)cc1 | 9.3 | – | – | 61.8 | –
18 | CCN(CC)CCCOc1ccc(N2C(=O)/C(=C/c3ccc(Oc4cccc(C(N)=O)c4)cc3)SC2=S)cc1 | 7.3 | 39.3 | 10 | 84.9 | –
19 | NC(=O)c1ccc(Oc2ccc(/C=C3\SC(=S)N(c4ccc(OCCCN5CCCC5)cc4)C3=O)cc2)cc1 | 1.5 | 58.5 | 5 | 85.3 | IC50 [4]: > 30 µM; IC50 [5]: > 30 µM; IC50 [6]: > 30 µM; IC50 [7]: > 30 µM; IC50 [8]: > 30 µM; IC50 [9]: > 30 µM
20 | CCN(CC)CCCOc1ccc(N2C(=O)/C(=C/c3ccc(Oc4ccc(C(N)=O)cc4)cc3)SC2=S)cc1 | 2.6 | 46.6 | 8 | 95.7 | –
21 | CCN(CC)CCOc1ccc(N2C(=O)/C(=C/c3ccc(Oc4ccccc4C(N)=O)cc3)SC2=S)cc1 | – | – | – | 1.6 | –
22 | CCN(CC)CCCOc1ccc(N2C(=O)/C(=C/c3ccc(C(N)=O)cc3)SC2=S)cc1 | – | – | – | 15.5 | –
23 | N#Cc1c(C2CCCNC2)cc(-c2ccccc2O)nc1N (stereo not drawn) | 0.17 | 73.9 | 1.8 | 88.7 | IC50 [4]: 0.64 µM
24 | CCN(CC)CCCOc1ccc(N2C(=O)/C(=C/c3ccc4ccccc4c3)SC2=S)cc1 | – | – | – | 23.4 | –
25 | CCN(CC)CCCOc1ccc(N2C(=O)/C(=C/c3ccncc3)SC2=S)cc1 | – | – | – | 3.2 | –
26 | CCN(CC)CCCOc1ccc(N2C(=O)/C(=C/c3c(Cl)cccc3Cl)SC2=S)cc1 | – | – | – | 3.4 | –
27 | CCN(CC)CCCOc1ccc(N2C(=O)/C(=C/C=C(c3ccccc3)c3ccccc3)SC2=S)cc1 | 14.1 | – | – | 52.6 | –
28 | NC(=O)c1cccc(Oc2ccc(/C=C3\SC(=S)N(c4ccc(OCCCN5CCCCC5)cc4)C3=O)cc2)c1 | 6.3 | 42.1 | 30 | 83 | –
29 | NC(=O)c1cccc(-c2ccc(/C=C3\SC(=S)N(c4ccc(OCCCN5CCOCC5)cc4)C3=O)o2)c1 | – | – | – | 2.1 | –
30 | CN1CCN(CCCOc2ccc(N3C(=O)/C(=C/c4ccc(Oc5ccccc5C(N)=O)cc4)SC3=S)cc2)CC1 | 8.5 | 42.4 | 12 | 52.7 | –
31 | CN1CCN(CCCOc2ccc(N3C(=O)/C(=C/c4ccc(Oc5ccc(C(N)=O)cc5)cc4)SC3=S)cc2)CC1 | 0.35 | 65.4 | 2 | 90.1 | IC50 [4]: > 30 µM; IC50 [5]: > 30 µM; IC50 [6]: > 30 µM; IC50 [7]: > 30 µM; IC50 [8]: > 30 µM; IC50 [9]: > 30 µM

Source: ChEMBL document CHEMBL2069238, “Discovery of potent and selective rhodanine type IKKβ inhibitors by hit-to-lead strategy” (Bioorg Med Chem Lett, 2012)
